Results as given in ChEMBL document CHEMBL1275477, “Discovery and characterization of QPT-1, the progenitor of a new class of bacterial topoisomerase inhibitors” (Antimicrob Agents Chemother, 2008).
In brackets after ≈: the same amount, converted by molar mass.

Experiments:
[1] = test system: Staphylococcus aureus; assay: Antimicrobial activity against methicillin-resistant Staphylococcus aureus SUAR 1015-01 harboring gyrA S84L, parC S80F and parE S189R mutant gene by broth microdilution method; format: functional
In short: (§1)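 Broth microdilution MIC following National Committee for Clinical Laboratory Standards methods. Plasmid-borne GyrB in transformed S. aureus strains was overexpressed by adding 100 ng/ml doxycycline.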

[2] = test system: Escherichia coli; assay: Antibacterial activity against tolC-deficient Escherichia coli UC31708 by broth microdilution method; format: functional; in short: as §1
[3] = test system: Staphylococcus aureus; assay: Antibacterial activity against methicillin and ciprofloxacin-resistant Staphylococcus aureus UC12673 by broth microdilution method; format: functional; in short: as §1
[4] = Inhibition of human DNA topoisomerase 4 by gel electrophoresis
[5] = AUC (0 to infinity) in lethal systemic CF-1 mouse infection model at 20.3 mg/kg, po; format: ADME, organism-based; design: dose 20.3 mg/kg, route oral, time infinity; details: in vivo
In short: (§2)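 Mouse pharmacokinetics: single dose in 0.2 ml, given orally (pH 4.5 acetate-buffered 20% DMSO–methylcellulose suspension) or intravenously (20% hydroxypropyl beta-cyclodextrin, pH 7 phosphate buffer). Plasma sampled to 480 min: iv at 0, 2, 15, 30, 60, 120, 240, 480 min; oral at 0, 20, 30, 60, 120, 240, 360, 480 min. Three mice per time point; mean concentration–time data analysed noncompartmentally.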

[6] = test system: Enterococcus faecium; assay: Antibacterial activity against Enterococcus faecium UC12712 by broth microdilution method; format: functional; in short: as §1
[7] = test system: Staphylococcus aureus; assay: Antibacterial activity against methicillin-susceptible Staphylococcus aureus by broth microdilution method; format: functional; in short: as §1
[8] = test system: Staphylococcus aureus; assay: Antimicrobial activity against Staphylococcus aureus COL harboring gyrB V28A mutant gene by broth microdilution method; format: functional; in short: as §1
[9] = test system: Mus musculus; assay: Toxicity in lethal systemic CF-1 mouse infection model assessed as adverse effects at 200 mg/kg, po; format: organism-based; design: dose 200 mg/kg, route oral; details: in vivo
[10] = test system: Staphylococcus aureus; assay: Antibacterial activity against Staphylococcus aureus RN4220 by broth microdilution method; format: functional; in short: as §1
[11] = Volume of distribution at steady state in lethal systemic CF-1 mouse infection model at 21.6 mg/kg, iv; format: ADME, organism-based; design: dose 21.6 mg/kg, route intravenous; details: in vivo, read-out: Vdss
[12] = Half life in lethal systemic CF-1 mouse infection model at 20.3 mg/kg, po; format: ADME, organism-based; design: dose 20.3 mg/kg, route oral; details: in vivo; in short: as §2
[13] = test system: Staphylococcus aureus; assay: Antimicrobial activity against Staphylococcus aureus MW2 harboring parC R400C mutant gene by broth microdilution method; format: functional; in short: as §1
[14] = test system: Staphylococcus aureus; assay: Antibacterial activity against norA-deficient Staphylococcus aureus RN4220 by broth microdilution method; format: functional; in short: as §1
[15] = test system: Streptococcus pyogenes; assay: Antibacterial activity against Streptococcus pyogenes UC152 by broth microdilution method; format: functional; in short: as §1
[16] = test system: Escherichia coli; assay: Antibacterial activity against acrAB-deficient Escherichia coli UC31701 by broth microdilution method; format: functional; in short: as §1
[17] = test system: Haemophilus influenzae; assay: Antibacterial activity against acrAB-deficient Haemophilus influenzae 31809 by broth microdilution method; format: functional; in short: as §1
[18] = Oral bioavailability in lethal systemic CF-1 mouse infection model at 20.3 mg/kg, po; format: ADME, organism-based; details: in vivo; in short: as §2
[19] = test system: Streptococcus pneumoniae; assay: Antibacterial activity against Streptococcus pneumoniae by broth microdilution method; format: functional; in short: as §1
[20] = test system: Moraxella catarrhalis; assay: Antibacterial activity against Moraxella catarrhalis UC3067 by broth microdilution method; format: functional; in short: as §1
[21] = test system: Staphylococcus aureus; assay: Antibacterial activity against methicillin-susceptible Staphylococcus aureus UC9218 by broth microdilution method; format: functional; in short: as §1
[22] = Inhibition of Escherichia coli DNA topoisomerase 4 by gel electrophoresis
[23] = test system: Staphylococcus aureus; assay: Antibacterial activity against methicillin-resistant Staphylococcus aureus UC9213 by broth microdilution method; format: functional; in short: as §1
[24] = AUC (0 to infinity) in lethal systemic CF-1 mouse infection model at 21.6 mg/kg, iv; format: ADME, organism-based; design: time infinity, dose 21.6 mg/kg, route intravenous; details: in vivo; in short: as §2
[25] = test system: Enterococcus faecalis; assay: Antibacterial activity against Enterococcus faecalis UC9217 by broth microdilution method; format: functional; in short: as §1
[26] = test system: Staphylococcus aureus; assay: Antibacterial activity against Staphylococcus aureus ATCC 29213 by broth microdilution method; format: functional; in short: as §1
[27] = test system: Staphylococcus aureus; assay: Antibacterial activity against quinoline pyrimidine trione-resistant Staphylococcus aureus ATCC 29213 by broth microdilution method; format: functional; in short: as §1
[28] = test system: Haemophilus influenzae; assay: Antibacterial activity against Haemophilus influenzae UC30063 by broth microdilution method; format: functional; in short: as §1
[29] = test system: Staphylococcus aureus; assay: Antimicrobial activity against Staphylococcus aureus 286607-R1 harboring wild type gyrB by broth microdilution method; format: functional; in short: as §1
[30] = Tmax in lethal systemic CF-1 mouse infection model at 20.3 mg/kg, po; format: ADME, organism-based; design: dose 20.3 mg/kg, route oral; details: in vivo; in short: as §2
[31] = Clearance in lethal systemic CF-1 mouse infection model at 21.6 mg/kg, iv; format: ADME, organism-based; design: dose 21.6 mg/kg, route intravenous; details: in vivo; in short: as §2
[32] = test system: Staphylococcus epidermidis; assay: Antibacterial activity against methicillin and ciprofloxacin-resistant Staphylococcus epidermidis UC12084 by broth microdilution method; format: functional; in short: as §1
[33] = Inhibition of Escherichia coli DNA gyrase by gel electrophoresis
[34] = test system: Staphylococcus aureus; assay: Antibacterial activity against methicillin-resistant Staphylococcus aureus by broth microdilution method; format: functional; in short: as §1
[35] = Half life in lethal systemic CF-1 mouse infection model at 21.6 mg/kg, iv; format: ADME, organism-based; design: dose 21.6 mg/kg, route intravenous; details: in vivo; in short: as §2
[36] = test system: Staphylococcus aureus; assay: Antibacterial activity against ciprofloxacin-resistant Staphylococcus aureus ATCC 29213 by broth microdilution method; format: functional; in short: as §1
[37] = test system: Streptococcus pneumoniae; assay: Antibacterial activity against ciprofloxacin-resistant Streptococcus pneumoniae by broth microdilution method; format: functional; in short: as §1
[38] = Cmax in lethal systemic CF-1 mouse infection model at 21.6 mg/kg, iv; format: ADME, organism-based; design: dose 21.6 mg/kg, route intravenous; details: in vivo; in short: as §2
[39] = test system: Streptococcus pneumoniae; assay: Antibacterial activity against Streptococcus pneumoniae UC15142 by broth microdilution method; format: functional; in short: as §1
[40] = test system: Streptococcus pneumoniae; assay: Antibacterial activity against Streptococcus pneumoniae UC9912 by broth microdilution method; format: functional; in short: as §1
[41] = test system: Staphylococcus aureus; assay: Antibacterial activity against methicillin-resistant Staphylococcus aureus UC9213 in orally dosed lethal systemic CF-1 mouse infection model; format: functional; details: UC9213, po
In short: (§3)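 Lethal systemic infection in female CF-1 mice (20 g), infected intraperitoneally with enough bacteria to kill 90–100% of untreated mice. Thawed cultures were suspended in brain heart infusion broth with 4% (wt/vol) dried brewer's yeast. Drug given orally or subcutaneously at 1 and 5 h postinfection, at five or more dose levels, six mice per level. Survival followed for 1 week; ED50 by probit analysis.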

[42] = test system: Staphylococcus aureus; assay: Antibacterial activity against Staphylococcus aureus UC9218 by broth microdilution method in presence of 50% serum; format: functional; in short: as §1
[43] = test system: Staphylococcus aureus; assay: Antibacterial activity against ciprofloxacin-resistant Staphylococcus aureus by broth microdilution method; format: functional; in short: as §1
[44] = test system: Staphylococcus aureus; assay: Antibacterial activity against Staphylococcus aureus UC9218 by broth microdilution method in presence of 25% serum; format: functional; in short: as §1
[45] = test system: Escherichia coli; assay: Antibacterial activity against Escherichia coli UC6674 by broth microdilution method; format: functional; in short: as §1
[46] = test system: Staphylococcus aureus; assay: Antimicrobial activity against Staphylococcus aureus USA200 harboring […] S84L and parC R400C mutant gene by broth microdilution method; format: functional; in short: as §1
[47] = Cmax in lethal systemic CF-1 mouse infection model at 20.3 mg/kg, po; format: ADME, organism-based; design: dose 20.3 mg/kg, route oral; details: in vivo; in short: as §2
[48] = test system: Staphylococcus aureus; assay: Antimicrobial activity against Staphylococcus aureus RN4220 expressing gyrB D437N mutant gene by broth microdilution method; format: functional; in short: as §1
[49] = test system: Staphylococcus aureus; assay: Antimicrobial activity against Staphylococcus aureus 286607-R1 by broth microdilution method; format: functional; in short: as §1
[50] = test system: Staphylococcus aureus; assay: Antibacterial activity against methicillin-resistant Staphylococcus aureus UC9213 infected in subcutaneously dosed lethal systemic CF-1 mouse infection model; format: functional; details: UC9213, sc; in short: as §3

## CC1CN2c3ccc([N+](=O)[O-])cc3CC3(C(=O)NC(=O)NC3=O)C2C(C)O1 (racemic)
[1]
  MIC: 0.5 µg/mL (≈ 1.34 µM)
[2]
  MIC: < 0.06 µg/mL
[3]
  MIC: 1 µg/mL (≈ 2.67 µM)
[4]
  IC50: 200 µM
[5]
  AUC(0-inf): 27600 ng·h/mL
[6]
  MIC: 8 µg/mL (≈ 21.4 µM)
[7]
  MIC50: 1 µg/mL (≈ 2.67 µM)
  MIC90: 1 µg/mL (≈ 2.67 µM)
[8]
  MIC: 1 µg/mL (≈ 2.67 µM)
[9]
  Activity: Non-toxic
[10]
  MIC: 1 µg/mL (≈ 2.67 µM)
[11]
  Vd: 0.623 L/kg
[12]
  half-life: 0.927 h
[13]
  MIC: 1 µg/mL (≈ 2.67 µM)
[14]
  MIC: 1 µg/mL (≈ 2.67 µM)
[15]
  MIC: 2 µg/mL (≈ 5.34 µM)
[16]
  MIC: 0.125 µg/mL (≈ 0.334 µM)
[17]
  MIC: < 0.06 µg/mL
[18]
  bioavailability: 94.7%
[19]
  MIC50: 4 µg/mL (≈ 10.7 µM)
  MIC90: 8 µg/mL (≈ 21.4 µM)
[20]
  MIC: 2 µg/mL (≈ 5.34 µM)
[21]
  MIC: 1 µg/mL (≈ 2.67 µM)
[22]
  IC50: 30 µM
[23]
  MIC: 1 µg/mL (≈ 2.67 µM)
[24]
  AUC(0-inf): 31000 ng·h/mL
[25]
  MIC: 4 µg/mL (≈ 10.7 µM)
[26]
  MIC: 1 µg/mL (≈ 2.67 µM)
[27]
  MIC: 8 µg/mL (≈ 21.4 µM)
[28]
  MIC: 0.5 µg/mL (≈ 1.34 µM)
[29]
  MIC: 4 µg/mL (≈ 10.7 µM)
[30]
  Tmax: 1 h
[31]
  clearance: 11.6 mL/min/kg
[32]
  MIC: 1 µg/mL (≈ 2.67 µM)
[33]
  IC50: 9 µM
[34]
  MIC: 1 µg/mL (≈ 2.67 µM)
  MIC50: 1 µg/mL (≈ 2.67 µM)
  MIC90: 2 µg/mL (≈ 5.34 µM)
[35]
  half-life: 1.22 h
[36]
  MIC: 1 µg/mL (≈ 2.67 µM)
[37]
  MIC50: 4 µg/mL (≈ 10.7 µM)
  MIC90: 8 µg/mL (≈ 21.4 µM)
[38]
  Cmax: 15700 ng/mL
[39]
  MIC: 4 µg/mL (≈ 10.7 µM)
[40]
  MIC: 4 µg/mL (≈ 10.7 µM)
[41]
  ED50: 19.5 mg/kg
[42]
  MIC: 4 µg/mL
[43]
  MIC50: 1 µg/mL (≈ 2.67 µM)
  MIC90: 1 µg/mL (≈ 2.67 µM)
[44]
  MIC: 2 µg/mL
[45]
  MIC: 4 µg/mL (≈ 10.7 µM)
[46]
  MIC: 1 µg/mL (≈ 2.67 µM)
[47]
  Cmax: 15700 ng/mL
[48]
  MIC: 1 µg/mL (≈ 2.67 µM)
[49]
  MIC: 16 µg/mL (≈ 42.7 µM)
[50]
  ED50: 12.5 mg/kg
